The nature of series [1]: Drug uptake in human MCF7 cells at 1 to 10 uM after 24 hrs by HPLC-MS/MS analysis. It counts as ADME, cell-based. Conditions: mcf7, 24 h, dose 1-10 µM; call rule not given here. The method in brief:
(§1)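 MCF7 cells received 1, 5 or 10uM of each isomer for 1h or 24h as stated. Intracellular isomer levels were quantified by UHPLC-MS/MS of lipid extracts from cell pellets. Data are means ± st dev of triplicates.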

Series [2] is described as follows: Drug metabolism in human MCF7 cells assessed as ceramidase-mediated C16 metabolite formation at 1 to 10 uM after 24 hrs by UHPLC-MS/MS analysis. Conditions: mcf7, 24 h, dose 1-10 µM. It is filed as ADME, cell-based.
Series [3] can be described thus: Drug metabolism in human MCF7 cells assessed as ceramidase mediated C16 metabolite formation after 24 hrs by UHPLC-MS/MS analysis. It is filed as ADME, cell-based. As to conditions: mcf7, 24 h. Summed up: (§2)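 Cells were treated with 10uM of each isomer for 24h, then pellets were collected and lipids extracted. C16 and C24:1 analogs were quantified by UHPLC-MS/MS as pmol/nmol lipid phosphate, referenced against standards. Values are means ± st dev of triplicates from 3 separate experiments.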

The nature of series [4]: Drugmetabolism in human MCF7 cells assessed as formation of phosphorylated free sphingoid base at 1 to 10 uM after 24 hrs by UHPLC-MS/MS analysis. Conditions: mcf7, 24 h, dose 1-10 µM. It counts as ADME, cell-based.
The nature of series [5]: Drug metabolism in human MCF7 cells assessed as ceramidase mediated C24:1 metabolite formation after 24 hrs by UHPLC-MS/MS analysis. It counts as ADME, cell-based. Conditions: mcf7, 24 h. Summed up: as §2
A short description of series [6]: Drug uptake in human MCF7 cells at 1 to 10 uM after 1 hr by HPLC-MS/MS analysis. As to conditions: mcf7, 1 h, dose 1-10 µM. It is filed as ADME, cell-based. The method in brief:
as §1

Series [7] relates to MCF7. In words: Antiproliferative activity against human MCF7 cells assessed as growth inhibition after 24 hrs by MTT assay. As to conditions: MCF7, 24 h. It is filed as functional, cell-based. Summed up: (§3)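 MCF7 (RPMI 1640 with 10% FBS, 2mM L-glutamine, 37°C, 5% CO2) harvested in exponential growth, then exposed to each B13 stereoisomer for the stated time. Viable cells were quantified by MTT and expressed as % of untreated control (means ± st dev, 5 replicates). IC50 values were derived per time point.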

Series [8] in a line: Drug metabolism in human MCF7 cells assessed as increase in C24:1-dihydroceramide elevation at 10 uM after 1 hr by UHPLC-MS/MS analysis. It counts as ADME, cell-based. As to conditions: mcf7, 1 h. Summed up: (§4)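 After 1h of exposure to 10uM of each isomer, MCF7 pellets were extracted. Endogenous Cn-Cer and Cn-dhCer species were quantified by UHPLC-MS/MS as pmol/nmol lipid phosphate. Results are triplicate means ± st dev versus control.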

Series [9] has as its system MCF7. In words: Antiproliferative activity against human MCF7 cells assessed as growth inhibition after 48 hrs by MTT assay. As to conditions: MCF7, 48 h. It is filed as functional, cell-based.
Series [10] is described as follows: Drug metabolism in human MCF7 cells assessed as increase in C24-dihydroceramide elevation at 10 uM after 1 hr by UHPLC-MS/MS analysis. It is filed as ADME, cell-based. As to conditions: mcf7, 1 h. Summed up:
as §4

Series [11] deals with MCF7. In words: Antiproliferative activity against human MCF7 cells assessed as growth inhibition after 72 hrs by MTT assay. It counts as functional, cell-based. As to conditions: MCF7, 72 h. The method in brief:
as §3
(Formazan colour is commonly taken as a measure of viable cells.)

The nature of series [12]: Drug metabolism in human MCF7 cells assessed as increase in C26-dihydroceramide elevation at 10 uM after 1 hr by UHPLC-MS/MS analysis. It counts as ADME, cell-based. Conditions: mcf7, 1 h. The method in brief: as §4
The nature of series [13]: Drug metabolism in human MCF7 cells assessed as increase in C26:1-dihydroceramide elevation at 10 uM after 1 hr by UHPLC-MS/MS analysis. It is filed as ADME, cell-based. Conditions: mcf7, 1 h. Summed up:
as §4

The nature of series [14]: Drug metabolism in human MCF7 cells assessed as elevation of =<C18-ceramide metabolite at 10 uM after 24 hr by UHPLC-MS/MS analysis. It counts as ADME, cell-based. Conditions: mcf7, 24 h. The method in brief: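 Each isomer was given at 10uM to MCF7 cells for 24h. Lipid extracts of the cell pellets were profiled by UHPLC-MS/MS for Cn-Cer species, normalized to lipid phosphate (pmol/nmol). Data are means ± st dev of triplicates, compared with vehicle control (p<0.05).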

Series [15] in a line: Drug metabolism in human MCF7 cells assessed as reduction in elevation of C26-ceramide metabolite formation at 10 uM after 1 hr by UHPLC-MS/MS analysis. Conditions: mcf7, 1 h. It is filed as ADME, cell-based. Summed up:
as §4

Series [16] is described as follows: Drug metabolism in human MCF7 cells assessed as increase in C14-ceramide metabolite formation at 10 uM after 1 hr by UHPLC-MS/MS analysis. It is filed as ADME, cell-based. As to conditions: mcf7, 1 h. Summed up: as §4
Series [17] is described as follows: Drug metabolism in human MCF7 cells assessed as reduction in endogenous sphingosine level at 1 to 10 uM after 24 hrs by UHPLC-MS/MS analysis. It counts as ADME, cell-based. Conditions: mcf7, 24 h, dose 1-10 µM. Summed up:
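Isomers were applied at 1, 5 and 10uM for 24h. Endogenous Sph was measured in extracted pellet lipids by UHPLC-MS/MS (pmol/nmol lipid phosphate); the Cer/Sph ratio was also calculated. Values are triplicate means ± st dev versus control.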

Series [18] in a line: Drug metabolism in human MCF7 cells assessed as increase in C16-ceramide metabolite formation at 10 uM after 1 hr by UHPLC-MS/MS analysis. Conditions: mcf7, 1 h. It is filed as ADME, cell-based. The method in brief: as §4

Broadly, the IC50 is the concentration that inhibits the measured activity by half. Turning to `CCCCCCCCCCCCCC(=O)N[C@@H](CO)[C@H](O)c1ccc([N+](=O)[O-])cc1`, the Drug uptake entry in series [1] is given as “Not Active”; in [6], “Active”. The Drug metabolism result in series [2], in [3], in [4], in series [5], in [8] and in [10] was “Metabolite_Detected” each time. In addition, the Drug metabolism entry in series [12], in [13] and in series [14] was “Metabolite_Detected” in each case. The IC50 with MCF7 [7] was found to be 10.2 µM; with MCF7 [9], 8.08 µM; in the series with MCF7 [11], 9.39 µM.
Take `CCCCCCCCCCCCCC(=O)N[C@H](CO)[C@H](O)c1ccc([N+](=O)[O-])cc1`: the Drug uptake entry in [1] and in series [6] was “Active” throughout. The Drug metabolism entry in [2], in series [3], in series [5], in series [15], in [16] and in series [17] was “Metabolite_Detected” each time. Also, the Drug metabolism result in [18] is recorded as “Metabolite_Detected”. In addition, the IC50 was found to be 42.3 µM in the series on MCF7 [7], 35.6 µM with MCF7 [9] and 37 µM in the series with MCF7 [11].
Turning to `CCCCCCCCCCCCCC(=O)N[C@@H](CO)[C@@H](O)c1ccc([N+](=O)[O-])cc1`, the Drug uptake entry in series [1] and in series [6] was “Active” in each case. The Drug metabolism entry in [2], in series [3], in series [5] and in series [17] was “Metabolite_Detected” in each case. The IC50 stood at 54.1 µM in the series with MCF7 [7], 43.6 µM in the series on MCF7 [9] and 46.6 µM in the series on MCF7 [11].
In the case of `CCCCCCCCCCCCCC(=O)N[C@H](CO)[C@@H](O)c1ccc([N+](=O)[O-])cc1`, the Drug uptake result in [1] and in series [6] was “Active” in each case. Also, the Drug metabolism result in series [2], in series [3], in series [5] and in [17] was “Metabolite_Detected” throughout. Further, the IC50 in the series with MCF7 [7] was 18 µM; with MCF7 [9], 13.1 µM; with MCF7 [11], 13.5 µM.

Source of the values: ChEMBL document CHEMBL4715895, “Synthesis of erythro- B13 enantiomers and stereospecific action of full set of B13-isomers in MCF7 breast carcinoma cells: Cellular metabolism and effects on sphingolipids” (Bioorg Med Chem, 2021).
